ChEMBL document CHEMBL1131062, “Synthesis and pharmacological characterization of O-alkynyloximes of tropinone and N-methylpiperidinone as muscarinic agonists” (J Med Chem, 1998)
Values joined by “and” are separate entries in the source; they are usually repeats but may differ in a detail not shown here. Identical values can stand only once.

How the values were obtained:
[1] = Inhibitory selectivity for Muscarinic receptors M3 and M1
How it was run: (§1)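 Ratios of Ki values from rat tissue displacement binding. M1 used cerebral cortex with 0.5 nM [3H]pirenzepine. M2 used heart ventricle and M3 used submandibulary gland, both with 0.3 nM [3H]-N-methylscopolamine. All incubations ran 45 min at 30 °C with test compound at 10 nM–10 mM. Ki obtained by Cheng–Prusoff. Three independent experiments.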

Oryctolagus cuniculus = species: Oryctolagus cuniculus; test: Concentration required to relax phenylephrine-precontracted aortic rings by 50% in endothelium denuded rabbit aorta; details: read-out: ED50 (the source's name)
[2] = target: T1, Muscarinic acetylcholine receptor M2 (Rattus norvegicus, UniProt P10980); test: Binding affinity to Muscarinic acetylcholine receptor M2 by measuring its ability to displace [3H]N-methylscopolamine binding in rat heart
T1 sequence (P10980 whole entry): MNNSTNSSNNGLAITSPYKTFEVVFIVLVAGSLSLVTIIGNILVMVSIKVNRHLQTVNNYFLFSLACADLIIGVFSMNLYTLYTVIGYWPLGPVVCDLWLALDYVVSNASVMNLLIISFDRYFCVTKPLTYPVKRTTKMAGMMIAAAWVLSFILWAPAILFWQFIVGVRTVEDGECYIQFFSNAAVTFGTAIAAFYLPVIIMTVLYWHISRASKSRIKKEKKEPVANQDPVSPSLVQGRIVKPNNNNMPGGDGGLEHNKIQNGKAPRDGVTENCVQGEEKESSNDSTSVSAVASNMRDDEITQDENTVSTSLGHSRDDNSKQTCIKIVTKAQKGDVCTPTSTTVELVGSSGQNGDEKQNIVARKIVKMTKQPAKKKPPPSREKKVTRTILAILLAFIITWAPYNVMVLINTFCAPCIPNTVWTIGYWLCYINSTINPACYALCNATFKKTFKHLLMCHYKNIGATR
How it was run: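 Rat heart ventricle membranes, homogenized in sucrose/TRIS and washed in Na+/Mg2+ HEPES buffer pH 7.4. Nonspecific binding defined with 1 μM (±)-QNB. Bound ligand separated by centrifugation and counted by scintillation. Triplicate determinations. Ki derived from IC50 by Cheng–Prusoff.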

[3] = target: T2, Muscarinic acetylcholine receptor M3 (Rattus norvegicus, UniProt P08483); test: Binding affinity to Muscarinic acetylcholine receptor M3 by measuring its ability to displace [3H]N-methylscopolamine binding in rat submandibulary gland
T2 sequence (P08483 whole entry): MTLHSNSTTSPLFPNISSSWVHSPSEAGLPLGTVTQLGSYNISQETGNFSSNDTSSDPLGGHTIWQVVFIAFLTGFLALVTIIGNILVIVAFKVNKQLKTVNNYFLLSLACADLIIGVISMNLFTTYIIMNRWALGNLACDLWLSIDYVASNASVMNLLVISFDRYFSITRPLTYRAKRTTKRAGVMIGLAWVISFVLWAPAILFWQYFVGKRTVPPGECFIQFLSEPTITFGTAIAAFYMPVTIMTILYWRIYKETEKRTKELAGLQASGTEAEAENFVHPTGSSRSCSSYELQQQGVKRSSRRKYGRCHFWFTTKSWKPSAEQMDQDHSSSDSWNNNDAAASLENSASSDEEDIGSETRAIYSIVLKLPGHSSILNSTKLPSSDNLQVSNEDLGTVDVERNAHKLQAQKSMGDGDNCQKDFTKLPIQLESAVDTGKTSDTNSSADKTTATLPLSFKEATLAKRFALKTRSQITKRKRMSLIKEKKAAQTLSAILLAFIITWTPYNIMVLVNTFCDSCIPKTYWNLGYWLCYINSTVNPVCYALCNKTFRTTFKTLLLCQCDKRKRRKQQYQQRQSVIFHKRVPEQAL
How it was run: (§2)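 Rat submandibulary gland membranes prepared in Na+/Mg2+ HEPES buffer pH 7.4. Incubated 45 min at 30 °C with 0.3 nM [3H]-N-methylscopolamine and test compound (10 nM–10 mM). Nonspecific binding defined with 1 μM (±)-QNB. Pellet obtained by centrifugation and counted by scintillation. Triplicate determinations. Ki derived from IC50 by Cheng–Prusoff.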

[4] = target: Muscarinic receptor M2 and M3 (Rattus norvegicus) (UniProt P08483+P10980); test: Inhibitory selectivity for Muscarinic receptors M3 and M2; assay type: protein assay; how it was run: as §1
Sequence of Muscarinic receptor M2 and M3 (Rattus norvegicus) (P08483 whole entry, looked up, one chain of several): as the sequence (P08483 whole entry) above

[5] = target: Muscarinic receptor M1 and M2 (Rattus norvegicus) (UniProt P08482+P10980); test: Inhibitory selectivity for Muscarinic receptors M2 and M1; assay type: protein assay; how it was run: as §1
Sequence of Muscarinic receptor M1 and M2 (Rattus norvegicus) (P08482 whole entry, looked up, one chain of several): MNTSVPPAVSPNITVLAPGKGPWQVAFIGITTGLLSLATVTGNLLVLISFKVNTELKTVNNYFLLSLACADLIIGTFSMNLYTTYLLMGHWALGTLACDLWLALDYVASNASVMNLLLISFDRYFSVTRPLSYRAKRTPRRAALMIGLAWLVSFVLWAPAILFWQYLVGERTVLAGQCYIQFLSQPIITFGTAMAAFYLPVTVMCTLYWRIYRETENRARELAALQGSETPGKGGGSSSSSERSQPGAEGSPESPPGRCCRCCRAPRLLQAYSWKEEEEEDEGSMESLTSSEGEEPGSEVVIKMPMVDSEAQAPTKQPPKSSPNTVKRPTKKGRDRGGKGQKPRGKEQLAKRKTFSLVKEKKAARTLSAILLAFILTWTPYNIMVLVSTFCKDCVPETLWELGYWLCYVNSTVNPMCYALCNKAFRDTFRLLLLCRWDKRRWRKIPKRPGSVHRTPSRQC

Rattus norvegicus = species: Rattus norvegicus; test: Concentration required to relax phenylephrine-precontracted aortic rings by 50% in endothelium intact rat aorta; assay type: functional; details: read-out: ED50 (the source's name)
How it was run: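 Endothelium-intact rat aortic rings equilibrated 60 min at 37 °C under 95% O2/5% CO2. Endothelium confirmed by relaxation to 10^-6 M ACh. After washout, rings precontracted with 10^-7 M phenylephrine. Test compound added cumulatively (10^-6–10^-4 M) at 2-min intervals. Each ring used once. ED50 taken from percent phenylephrine response versus concentration.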

[6] = target: T2, Muscarinic acetylcholine receptor M3; test: The compound was evaluated for its ability to inhibit [3H]NMS binding to Muscarinic acetylcholine receptor in submandibular salivary gland; assay type: tissue-based; how it was run: as §2

Row | Compound | Selectivity ratio [1] | EC50 (Oryctolagus cuniculus) | Ki [2] | Ki [3] | Selectivity ratio [4] | Selectivity ratio [5] | EC50 (Rattus norvegicus) | Ki [6]
1 | C#CC(C)ON=C1CC2CCC(C1)N2C (configuration not stated) | 0.46 | 26 µM | 6.31 µM | 3.98 µM | 0.72 | 4.5 | 6.9 µM | 
2 | C#CC(CC)ON=C1CC2CCC(C1)N2C (configuration not stated) | 22 | 41 µM | 6.31 µM | 6.31 µM | 1.1 | 20 | 5.5 µM | 
3 | CC#CCCON=C1CC2CCC(C1)N2C | 3 | 9.8 µM | 3.16 µM | 2.51 µM | 0.66 | 4.5 | 7.8 µM | 
4 | CC#CCCON=C1CCN(C)CC1 | 2 |  | 15.8 µM | 39.8 µM | 0.27 | 7.5 | 6.3 µM | 
5 | CC#CCON=C1CCN(C)CC1 | 35 | 8.7 µM | 7.94 µM | 126 µM | 17 | 2 | 8.7 µM | 
6 | CON=C1CC2CCC(C1)N2C | 0.1 | 11 µM | 126 µM | 100 µM | 0.74 | 0.14 | 11 µM | 
7 | C#CCCCON=C1CCN(C)CC1 | 1.7 | 13 µM | 10 µM | 15.8 µM | 1.5 | 1.1 | 9.3 µM | 
8 | C#CCON=C1CCN(C)CC1 | 0.42 | 11 µM | 25.1 µM | 20 µM | 0.72 | 0.59 | 6.8 µM | 
9 | CN1C2CCC1CC(=NO)C2 | 1.4 | 320 µM | 39.8 µM | 794 µM | 18 | 0.74 | 53 µM | 
10 | CCC#CCON=C1CCN(C)CC1 | 5.4 | 12 µM | 15.8 µM | 20 µM | 1.4 | 4 | 6.2 µM | 
11 | C#CCCON=C1CCN(C)CC1 | 25 | 28 µM | 10 µM | 39.8 µM | 3.7 | 6.2 | 7.4 µM | 
12 | O=C1CCCN1CC#CCN1CCCC1 [OXOTREMORINE] | 0.63 |  | 0.2 µM | 0.398 µM | 2 | 0.32 | 0.044 µM | 
13 | C#CCC(C)ON=C1CCN(C)CC1 (configuration not stated) | 15 | 25 µM | 10 µM | 50.1 µM | 5.4 | 2.9 | 5 µM | 
14 | C[N+](C)(C)CC#CCOC(=O)Nc1cccc(Cl)c1 | 0.46 | 0.35 µM | 6.31 µM |  | 0.33 | 1.4 | 9.6 µM | 
15 | CN1CCC(=NO)CC1 | 7.6 | 78 µM | 398 µM | 3160 µM | 8.5 | 0.9 | 43 µM | 
16 | CCC#CCON=C1CC2CCC(C1)N2C | 0.56 | 3.5 µM | 12.6 µM | 3.16 µM | 0.23 | 2.4 | 1.3 µM | 79.4 µM
17 | C#CCC(C)ON=C1CC2CCC(C1)N2C (configuration not stated) | 29 | 23 µM | 1.58 µM | 3.16 µM | 1.8 | 16 | 5.4 µM | 
18 | COC(=O)C1=CCCN(C)C1 [ARECOLINE] |  |  |  |  |  |  | 1.6 µM | 
19 | C#CCCCON=C1CC2CCC(C1)N2C | 16 | 6.5 µM | 6.31 µM | 10 µM | 1.3 | 12 | 5.9 µM | 
20 | CC#CCON=C1CC2CCC(C1)N2C | 27 | 4.8 µM | 12.6 µM | 15.8 µM | 1.1 | 24 | 3.4 µM | 20 µM
21 | C#CCON=C1CC2CCC(C1)N2C | 4.6 | 7.1 µM | 6.31 µM and 25.1 µM |  | 1.1 | 4.2 | 3.5 µM | 
22 | C#CCCON=C1CC2CCC(C1)N2C | 6.8 | 15 µM | 31.6 µM | 10 µM | 0.34 | 19 | 5.3 µM | 
23 | CON=C1CCN(C)CC1 | 0.51 | 260 µM | 39.8 µM | 25.1 µM | 0.71 | 0.74 | 13 µM | 
24 | C#CC(CC)ON=C1CCN(C)CC1 (configuration not stated) | 1.5 | 18 µM | 10 µM | 10 µM | 0.85 | 1.8 | 7.6 µM | 
25 | C#CC(C)ON=C1CCN(C)CC1 (configuration not stated) | 14 | 41 µM | 12.6 µM | 79.4 µM | 6.3 | 2.2 | 7.8 µM | 
